Drawing on ChEMBL document CHEMBL1131618, “Synthesis, activity, and structure--activity relationship studies of novel cationic lipids for DNA transfer” (1998), this text covers Luciferase activity and RLU for 16 compounds.

Assay [1] has as its system HeLa. Kind of assay: Luciferase activity in human Hela cells. The assay is classed as functional. The method in brief: (§1)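 5×10^4 cells plated in DMEM at 37 °C, 5% CO2, and transfected after 24 h at 50/70% confluency in serum-free medium. CMV-luciferase plasmid mixed with cationic lipid in 75 mM NaCl final, four lipid:DNA ratios, added dropwise, triplicates. Serum added to 10% at 2 h, then 44 h more. Lysate supernatant read with 10 s luminometer counting. Value at optimal ratio.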

The subject of assay [2] is NIH3T3. Kind of assay: Luciferase activity in mouse fibroblasts NIH3T3 cells. The assay is classed as functional. In outline: as §1
Assay [3] has as its system NIH3T3. Kind of assay: Compound was tested for the impact of introduction of molecular probe as side chain entity in the linker position on expression of luciferase in transfected NIH3T3 cells (RLU = luciferase activity in relative light units (RLU)/10 s for 10E3 plated cells). The assay is classed as functional, Mus musculus. In outline:
as §1

In assay [4] the test system is CV1 cells (Cercopithecus aethiops). Kind of assay: Compound was tested for the impact of introduction of molecular probe as side chain entity in the linker position on expression of luciferase in transfected CV1 cells (RLU = luciferase activity in relative light units (RLU)/10 s for 10E3 plated c ells).
The subject of assay [5] is HeLa. The assay is described as follows: Compound was tested for the impact of introduction of a side chain entity in the linker position on expression of luciferase in transfected HeLa cells (RLU = luciferase activity in relative light units (RLU)/10 s for 10E3 plated cells). The assay is classed as functional, Homo sapiens. In outline:
as §1

Assay [6] relates to NIH3T3. Kind of assay: Compound was tested for the impact of introduction of a side chain entity in the linker position on expression of luciferase in transfected NIH3T3 cells (RLU = luciferase activity in relative light units (RLU)/10 s for 10E3 plated cells). The assay is classed as functional, Mus musculus. In outline: as §1
The test system of assay [7] is HeLa. Kind of assay: Compound was tested for the impact of linker length on expression of luciferase in transfected HeLa cells (RLU = luciferase activity in relative light units (RLU)/10 s for 10E3 plated cells). The assay is classed as functional, Homo sapiens. In outline:
as §1

A further assay relates to CV-1. Kind of assay: Compound was tested for luciferase activity in Monkey CV1 Cell Lines. The assay is classed as functional, Cercopithecidae. The method in brief: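 CV1 cells (5×10^4) plated in MEM at 37 °C, 5% CO2, and transfected after 24 h at 50/70% confluency in serum-free medium. CMV-luciferase plasmid mixed with lipid in 75 mM NaCl final, four lipid:DNA ratios, triplicates. 10% serum added at 2 h, then 44 h more. Lysates counted 10 s. Value reported at optimal ratio.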

Assay [8] relates to HeLa. Kind of assay: Compound was tested for the impact of polyamine geometry on expression of luciferase in transfected HeLa cells (RLU = luciferase activity in relative light units (RLU)/10 s for 10E3 plated cells). The assay is classed as functional, Homo sapiens. In outline:
as §1

Assay [9] relates to NIH3T3. The assay is described as follows: Compound tested for the impact on expression of luciferase in transfected NIH3T3 cells (RLU = luciferase activity in relative light units (RLU)/10 s for 10E3 plated cells). The assay is classed as functional, Mus musculus. In outline: as §1
The test system of assay [10] is HeLa. Kind of assay: Compound was tested for the impact of the length of the lipid on expression of luciferase in transfected HeLa cells (RLU = luciferase activity in relative light units (RLU)/10 s for 10E3 plated cells). The assay is classed as functional, Homo sapiens. The method in brief:
as §1

The test system of assay [11] is NIH3T3. The assay is described as follows: Compound was tested for the impact of the length of the lipid on expression of luciferase in transfected NIH3T3 cells (RLU = luciferase activity in relative light units (RLU)/10 s for 10E3 plated cells). The assay is classed as functional, Mus musculus. In outline: as §1

Regarding `CCCCCCCCCCCCCCCCCCN(CCCCCCCCCCCCCCCCCC)C(=O)[C@H](CCCCN)NC(=O)CNCCCNCCCCNCCCN`, the Luciferase activity is on record as 700000 RLU 10s-1 in the assay with HeLa [1] and 10000000 RLU 10s-1 with NIH3T3 [2].
On to `CCCCCCCCCCCCCCCCCCN(CCCCCCCCCCCCCCCCCC)C(=O)C(CCCCNC(=O)CCCCC1SC[C@@H]2NC(=O)N[C@H]12)NC(=O)CNCCCNCCCCNCCCN` (stereo partly drawn), for which the RLU in the assay with NIH3T3 [3] is listed as 5400000; in assay [4], 160000.
Regarding `CCCCCCCCCCCCCCCCCCN(CCCCCCCCCCCCCCCCCC)C(=O)C(CCCCNC(=O)OCc1ccccc1Cl)NC(=O)CNCCCNCCCCNCCCN` (stereo not drawn), the Luciferase activity in the assay on HeLa [1] came out at 1400000 RLU 10s-1; in the assay on NIH3T3 [2], 30000000 RLU 10s-1. Moreover, the RLU came out at 1400000 in the assay on HeLa [5] and 30000000 in the assay with NIH3T3 [6].
Compound `CCCCCCCCCCCCCCCCCCN(CCCCCCCCCCCCCCCCCC)C(=O)CCCCCNC(=O)CNCCCNCCCCNCCCN` yielded a Luciferase activity in the assay on HeLa [1] of 3500000 RLU 10s-1. The same compound had an RLU with HeLa [7] of 3500000.
In the case of `CCCCCCCCCCCCCCCCCCN(CCCCCCCCCCCCCCCCCC)C(=O)C(CCCCNC(=O)CCCC[C@H]1SC[C@@H]2NC(=O)N[C@@H]21)NC(=O)CNCCCNCCCCNCCCN` (stereo partly drawn), the Luciferase activity in the assay on CV-1 is recorded as 160000 RLU 10s-1; in the assay on NIH3T3 [2], 5400000 RLU 10s-1.
On to `CCCCCCCCCCCCCCCCCCN(CCCCCCCCCCCCCCCCCC)C(=O)CNC(=O)CNCCN(CCN)CCN`, for which the Luciferase activity in the assay with HeLa [1] was 130000 RLU 10s-1; with NIH3T3 [2], 20000000 RLU 10s-1. Moreover, the RLU was 130000 in the assay with HeLa [8] and 20000000 in the assay on NIH3T3 [9].
Turning to `CCCCCCCCCCCCCCCCCCN(CCCCCCCCCCCCCCCCCC)C(=O)CNCCCN(CCCN)CCCCN(CCCN)CCCN`, in the assay with NIH3T3 [9], the RLU worked out at 59000000.
`CCCCCCCCCCCCCCCCCCN(CCCCCCCCCCCCCCCCCC)C(=O)CNCCCNCCCCNCCCN`: the Luciferase activity in the assay on HeLa [1] came out at 2600000 RLU 10s-1; with NIH3T3 [2], 2000000 RLU 10s-1. Also, the RLU is listed as 2600000 in the assay on HeLa [7] and 2000000 in the assay on NIH3T3 [9].
On to `CCCCCCCCCCCCCCCCCCN(CCCCCCCCCCCCCCCCCC)C(=O)C(CCC(=O)O)NC(=O)CNCCCNCCCCNCCCN` (stereo not drawn), for which the RLU in the assay on HeLa [5] is on record as 15000000; with NIH3T3 [6], 63000000.
For `CCCCCCCCCCCCCCCCCCN(CCCCCCCCCCCCCCCCCC)C(=O)[C@H](CCC(=O)O)NC(=O)CNCCCNCCCCNCCCN`, the values for the Luciferase activity in the assay with HeLa [1] and with NIH3T3 [2] were 15000000 RLU 10s-1 and 63000000 RLU 10s-1, respectively.
As for `CCCCCCCCCCCCCCCCCCN(CCCCCCCCCCCCCCCCCC)C(=O)CNC(=O)CNCCN(CCCN)CCCCN(CCCN)CCCN`, the values for the Luciferase activity in the assay with HeLa [1] and in the assay on NIH3T3 [2] were 580000 RLU 10s-1 and 68000000 RLU 10s-1, respectively.
For the compound `CCCCCCCCCCCCCCCCCCN(CCCCCCCCCCCCCCCCCC)C(=O)CNC(=O)CNCCCNCCCCNCCCN`, the RLU in the assay with HeLa [10] was found to be 890000; in the assay on HeLa [8], 2400000; in the assay on NIH3T3 [11], 44000000; in the assay with HeLa [7], 2400000; in the assay with HeLa [5], 10000000; in the assay with NIH3T3 [3], 26000000. Moreover, the RLU in the assay with NIH3T3 [9] is 54000000; with NIH3T3 [6] it was 200000000; in [4], 7000.
Compound `CCCCCCCCCCCCCCCCCCN(CCCCCCCCCCCCCCCCCC)C(=O)CNCCN(CCN)CCN` yielded an RLU in the assay on NIH3T3 [9] of 1500000. Also, the Luciferase activity with NIH3T3 [2] is recorded as 1500000 RLU 10s-1.
On to `CCCCCCCCCCCCCCCCCCN(CCCCCCCCCCCCCCCCCC)C(=O)C(N)CCCN=C(N)N` (stereo not drawn), for which the Luciferase activity was 4700 RLU 10s-1 in the assay with HeLa [1] and 8700 RLU 10s-1 in the assay on NIH3T3 [2]. Also, the results for the RLU in the assay with HeLa [5] and in the assay with NIH3T3 [6] were 4700 and 8700, respectively.
Regarding `CCCCCCCCCCCCCCCCCCN(CCCCCCCCCCCCCCCCCC)C(=O)C(CCCN=C(N)N)NC(=O)CNCCCNCCCCNCCCN` (stereo in doubt; form 2), the results for the Luciferase activity with HeLa [1] and with NIH3T3 [2] were 8200000 RLU 10s-1 and 11000000 RLU 10s-1, respectively.
Turning to `CCCCCCCCCCCCCCCCCCN(CCCCCCCCCCCCCCCCCC)C(=O)C(CCCC/N=C(\S)Nc1ccc(-c2c3ccc(=[N+](C)C)cc-3oc3cc(N(C)C)ccc23)c(C(=O)[O-])c1)NC(=O)CNCCCNCCCCNCCCN` (stereo not drawn) [CATIONIC LIPID], the Luciferase activity was determined as 130000 RLU 10s-1 in the assay with CV-1 and 1200000 RLU 10s-1 in the assay on NIH3T3 [2]. Moreover, the RLU with NIH3T3 [3] was determined as 1200000; in assay [4], 130000.
